According to ChEMBL document CHEMBL2176868, “7-Alkyl-3-benzylcoumarins: a versatile scaffold for the development of potent and selective cannabinoid receptor agonists and antagonists” (J Med Chem, 2012):

Legend:
[1] = target: T1, Cannabinoid receptor 2 (Homo sapiens, UniProt P34972); test: Agonist activity at human CB2 receptor expressed in CHO cells assessed as inhibition of forskolin-stimulated cAMP accumulation using [3H]-cAMP at 1 uM after 5 mins by liquid scintillation counter relative to CP55940; format: functional, cell-based
T1 sequence (P34972 whole entry): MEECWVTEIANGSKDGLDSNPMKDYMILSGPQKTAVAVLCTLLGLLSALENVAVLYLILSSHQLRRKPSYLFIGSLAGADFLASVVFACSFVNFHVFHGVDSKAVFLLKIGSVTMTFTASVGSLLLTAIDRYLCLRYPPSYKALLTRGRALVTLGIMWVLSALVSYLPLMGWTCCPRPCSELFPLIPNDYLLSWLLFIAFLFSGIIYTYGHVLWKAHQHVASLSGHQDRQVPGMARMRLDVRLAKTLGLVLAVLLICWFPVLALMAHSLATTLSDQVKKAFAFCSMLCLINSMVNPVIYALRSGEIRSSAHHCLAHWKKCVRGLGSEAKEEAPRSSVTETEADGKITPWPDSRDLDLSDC

[2] = target: T1, Cannabinoid receptor 2; test: Displacement of [3H]CP55,940 from human CB2 receptor expressed in CHO cells after 2 hrs by liquid scintillation counter; format: cell-based
[3] = target: T2, Cannabinoid receptor 1 (Homo sapiens, UniProt P21554); test: biochemical; format: cell-based, CHO
T2 sequence (P21554 whole entry): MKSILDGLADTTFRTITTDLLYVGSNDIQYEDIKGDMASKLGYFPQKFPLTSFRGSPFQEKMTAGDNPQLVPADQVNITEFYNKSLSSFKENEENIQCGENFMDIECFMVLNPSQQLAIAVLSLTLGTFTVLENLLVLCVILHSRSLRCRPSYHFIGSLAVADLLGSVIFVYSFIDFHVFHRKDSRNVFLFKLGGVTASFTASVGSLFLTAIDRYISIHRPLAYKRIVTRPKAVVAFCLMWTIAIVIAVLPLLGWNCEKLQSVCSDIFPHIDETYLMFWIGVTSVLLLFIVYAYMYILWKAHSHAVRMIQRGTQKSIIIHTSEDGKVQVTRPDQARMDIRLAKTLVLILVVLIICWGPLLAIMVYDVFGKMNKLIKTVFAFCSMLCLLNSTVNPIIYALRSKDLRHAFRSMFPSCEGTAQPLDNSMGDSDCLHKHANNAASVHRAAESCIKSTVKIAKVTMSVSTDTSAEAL

[4] = target: T2, Cannabinoid receptor 1; conditions: CHO, at 1 µM
[5] = target: T1, Cannabinoid receptor 2; test: Agonist activity at human CB2 receptor expressed in CHO cells assessed as inhibition of forskolin-stimulated cAMP accumulation using [3H]-cAMP after 5 mins by liquid scintillation counter; format: functional, cell-based
How it was run: (§1)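 Intact CHO cells stably expressing the receptor (retrovirally transfected, kept in 0.2 mg/mL G418) were seeded 24 h ahead and preincubated 2 h at 37 °C in HBSS. Cells were lysed hot and cAMP was read by competition with [3H]cAMP for bovine adrenal binding protein, filtered and counted. EC50 came from full concentration-response curves, three independent experiments in duplicate.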

[6] = target: T2, Cannabinoid receptor 1; test: Agonist activity at human CB1 receptor expressed in CHO cells assessed as inhibition of forskolin-stimulated cAMP accumulation using [3H]-cAMP after 5 mins by liquid scintillation counter; format: functional, cell-based; how it was run: as §1
[7] = target: T1, Cannabinoid receptor 2; test: Displacement of [3H]CP55,940 from human CB2 receptor expressed in CHO cells at 10 uM after 2 hrs by liquid scintillation counter; format: cell-based
How it was run: (§2)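 The screen used CHO cell membranes expressing the human receptor (50 μg protein), [3H]CP55,940 at 0.1 nM final and compound at 10 μM in 50 mM Tris, 3 mM MgCl2, 0.1% BSA, pH 7.4, with 2.5% DMSO final. Incubation was 2 h at room temperature. Nonspecific binding was taken with 10 μM unlabeled CP55,940. Filtration through PEI-soaked GF/C filters was followed by scintillation counting, and the value is % inhibition of binding.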

[8] = target: T2, Cannabinoid receptor 1; test: Displacement of [3H]CP55,940 from human CB1 receptor expressed in CHO cells at 10 uM after 2 hrs by liquid scintillation counter; format: cell-based; how it was run: as §2
[9] = test system: CHO; test: Selectivity ratio of Ki for human CB1 receptor to Ki for human CB2 receptor expressed in CHO cells; format: cell-based

| SMILES | inhibition [1] [%] | Ki [2] [µM] | Ki [3] [µM] | inhibition [4] [%] | EC50 [5] [µM] | EC50 [6] [µM] | inhibition [7] [%] | inhibition [8] [%] | Ratio Ki [9] |
| --- | --- | --- | --- | --- | --- | --- | --- | --- | --- |
| CCCCCc1cc(OC)c2cc(Cc3ccccc3Cl)c(=O)oc2c1 | 47 | 0.185 | 0.033 | 6 |  |  |  |  |  |
| CCCCCc1cc(OC)c2cc(Cc3ccccc3OC)c(=O)oc2c1 | 106 | 0.049 | 0.032 | 93 | 0.014 | 0.056 |  |  |  |
| CCCCCCCC(C)(C)c1cc(OC)c2cc(Cc3ccccc3OC)c(=O)oc2c1 |  | 10 | 10 |  |  |  | 47 | 51 |  |
| COc1cccc(Cc2cc3c(OC)cc(Br)cc3oc2=O)c1 | 0 | 2.45 | > 10 | 0 |  |  |  | 38 |  |
| CCCCCCC(C)(C)c1cc(O)c2cc(Cc3ccccc3O)c(=O)oc2c1 | 76 | 0.21 | 0.244 | 0 | 0.054 |  |  |  |  |
| CCCCCc1cc(OC)c2cc(Cc3cccc(Cl)c3)c(=O)oc2c1 | 40 | 0.35 | 0.637 | 0 |  |  |  |  |  |
| CCCCCCC(C)(C)c1cc(O)c2cc(Cc3ccccc3)c(=O)oc2c1 | 32 | 0.465 | 2.63 | 84 |  |  |  |  |  |
| Cc1cc(O)c2cc(Cc3ccccc3C)c(=O)oc2c1 |  | > 10 | > 10 |  |  |  | 38 | 34 |  |
| COc1cccc(Cc2cc3c(OC)cc(CO)cc3oc2=O)c1 |  | > 10 | > 10 |  |  |  | 16 | 8 |  |
| CCCCCCC(C)(C)c1cc(OC)c2cc(Cc3ccccc3)c(=O)oc2c1 | 0 | 4.12 | 1.43 | 27 |  |  |  |  |  |
| COc1cccc(Cc2cc3c(OC)cc(CO[Si](c4ccccc4)(c4ccccc4)C(C)(C)C)cc3oc2=O)c1 |  | > 10 | > 10 |  |  |  | 4 | 12 |  |
| CCCCC1(c2cc(O)c3cc(Cc4ccccc4O)c(=O)oc3c2)CCCC1 | 106 | 0.068 | 1.58 | 18 | 0.048 |  |  |  |  |
| Cc1ccc(C(C)C)c2cc(Cc3ccccc3O)c(=O)oc12 |  | > 10 | > 10 |  |  |  | 24 | 31 |  |
| CCCCC1(c2cc(OC)c3cc(Cc4ccccc4OC)c(=O)oc3c2)CCCCC1 |  | ≤ 10 | ≤ 10 |  |  |  | 45 | 42 |  |
| CCCCC1(c2cc(OC)c3cc(Cc4ccccc4OC)c(=O)oc3c2)CCCC1 | 3 | 1.14 | 0.598 | 110 |  |  |  |  |  |
| CCCCCCC(C)(C)c1cc(OC)c2cc(Cc3ccccc3OC)c(=O)oc2c1 | 30 | 3.01 | 1.02 | 0 |  |  |  |  |  |

| SMILES | inhibition [1] [%] | Ki [2] [µM] | Ki [3] [µM] | inhibition [4] [%] | EC50 [5] [µM] | EC50 [6] [µM] | inhibition [7] [%] | inhibition [8] [%] | Ratio Ki [9] |
| --- | --- | --- | --- | --- | --- | --- | --- | --- | --- |
| CCCCCc1cc(O)c2cc(Cc3ccccc3Cl)c(=O)oc2c1 | 2 | 1.94 | 19.1 | 60 |  |  |  |  |  |
| CCCCC1(c2cc(O)c3cc(Cc4ccccc4O)c(=O)oc3c2)CCCCC1 | 76 | 0.049 | 4.89 | 0 | 0.179 |  |  |  | 100 |
| CCCCCc1cc(O)c2cc(Cc3cccc(C)c3)c(=O)oc2c1 | 10 | 1.76 | 2.17 | 42 |  |  |  |  |  |
| CCCCCc1cc(OC)c2cc(Cc3ccccc3C)c(=O)oc2c1 | 58 | 0.405 | 0.022 | 0 | 0.213 |  |  |  |  |
| COc1cccc(Cc2cc3c(OC)cc(CBr)cc3oc2=O)c1 | 0 | 13.3 | 4.74 | 23 |  |  |  |  |  |
| CCCCCc1cc(O)c2cc(Cc3ccccc3C)c(=O)oc2c1 | 12 | 3.57 | 1.64 | 9 |  |  |  |  |  |
| CCCCCc1cc(OC)c2cc(Cc3cccc(OC)c3)c(=O)oc2c1 | 93 | 0.143 | 0.045 | 58 | 0.092 | 0.43 |  |  |  |
| CCCCCCCC(C)(C)c1cc(O)c2cc(Cc3ccccc3O)c(=O)oc2c1 | 52 | 0.292 | 1.17 | 0 |  |  |  |  |  |
| COc1cccc(Cc2cc3c(OC)cccc3oc2=O)c1 |  | > 10 | 21.1 | 0 |  |  | 27 |  |  |
| CCCCCc1cc(O)c2cc(Cc3cccc(Cl)c3)c(=O)oc2c1 | 0 | 2.2 | 6.39 | 70 |  |  |  |  |  |
| CCCCCc1cc(O)c2cc(Cc3ccccc3)c(=O)oc2c1 | 0 | 1.68 | 1.27 | 0 |  |  |  |  |  |
| CCCCCc1cc(O)c2cc(Cc3cccc(O)c3)c(=O)oc2c1 | 0 | 5.15 | 16.2 | 0 |  |  |  |  |  |
| CCCCCc1cc(O)c2cc(Cc3ccccc3O)c(=O)oc2c1 | 0 | 4.8 | 9.82 | 109 |  |  |  |  |  |
| CCCCCc1cc(OC)c2cc(Cc3cccc(C)c3)c(=O)oc2c1 | 50 | 0.392 | 0.713 | 0 |  |  |  |  |  |
| CCCCCc1cc(OC)c2cc(Cc3ccccc3)c(=O)oc2c1 | 47 | 0.267 | 1.92 | 58 |  |  |  |  | 7 |
| Cc1ccc(Cc2cc3c(O)cc(C)cc3oc2=O)cc1 |  | > 10 | > 10 |  |  |  | 23 | 30 |  |
